Source: ChEMBL document CHEMBL3352499, “One pot three components microwave assisted and conventional synthesis of new 3-(4-chloro-2-hydroxyphenyl)-2-(substituted) thiazolidin-4-one as antimicrobial agents” (Bioorg Med Chem Lett, 2014)
Values after ≈ are worked out from the molar mass of the structure shown.

What was measured:
Aspergillus flavus [1] = assay: Antimicrobial activity against Aspergillus flavus NCIM-539 after 20 hrs by two fold serial macrodilution technique; format: functional; settings: NCIM-539, 20 h
Cryptococcus neoformans [2] = assay: Antimicrobial activity against Cryptococcus neoformans NCIM-3378 after 20 hrs by two fold serial macrodilution technique; format: functional; settings: NCIM-3378, 20 h
Bacillus subtilis [3] = assay: Antimicrobial activity against Bacillus subtilis NCIM-2063 after 20 hrs by two fold serial macrodilution technique; format: functional; settings: NCIM-2063, 20 h
How it was run: (§1)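 Serial macrodilution in 96-well microtiter plates. Compounds were dissolved in saline (0.8% NaCl) containing 5% DMSO, and strains were incubated with a range of concentrations for 20 h at 37 °C on a rotary shaker (160 rpm). MIC was the lowest concentration without growth. Runs were in triplicate, with the mean taken. The negative control was 5% DMSO.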

Aspergillus niger [4] = assay: Fungicidal activity against Aspergillus niger NCIM-1196 after 48 to 72 hrs by two fold serial macrodilution technique; format: functional
How it was run: (§2)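 Serial subcultivation followed 72 h of exposure to compounds dissolved in saline containing 5% DMSO. MBC/MFC was the lowest concentration with no visible growth, taken as 99.5% killing of the original inoculum. Runs were in triplicate, with the mean reading used.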

Staphylococcus aureus [5] = assay: Bactericidal activity against Staphylococcus aureus NCIM-2901 after 72 hrs by two fold serial macrodilution technique; format: functional; settings: NCIM-2901, 72 h; how it was run: as §2
Cryptococcus neoformans [6] = assay: Fungicidal activity against Cryptococcus neoformans NCIM-3378 after 48 to 72 hrs by two fold serial macrodilution technique; format: functional; how it was run: as §2
Staphylococcus aureus [7] = assay: Antimicrobial activity against Staphylococcus aureus NCIM-2901 after 20 hrs by two fold serial macrodilution technique; format: functional; settings: NCIM-2901, 20 h; how it was run: as §1
Escherichia coli [8] = assay: Antimicrobial activity against Escherichia coli NCIM-2256 after 20 hrs by two fold serial macrodilution technique; format: functional; settings: NCIM-2256, 20 h; how it was run: as §1
Salmonella typhimurium [9] = assay: Antimicrobial activity against […] after 20 hrs by two fold serial macrodilution technique; format: functional, Salmonella enterica subsp. enterica serovar Typhimurium; settings: Salmonella enterica; how it was run: as §1
Aspergillus niger [10] = assay: Antimicrobial activity against Aspergillus niger NCIM-1196 after 20 hrs by two fold serial macrodilution technique; format: functional; settings: NCIM-1196, 20 h
MCF7 = assay: Cytotoxicity against human MCF7 cells by SRB method; format: cell-based
How it was run: (§3)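 SRB colorimetric growth assay. IC50, in µM, was the concentration inhibiting cell growth by 50% relative to untreated control cells. Runs were in triplicate in three independent experiments, with means reported. The positive control was doxorubicin.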

Candida albicans [11] = assay: Fungicidal activity against Candida albicans NCIM-3471 after 48 to 72 hrs by two fold serial macrodilution technique; format: functional; how it was run: as §2
Escherichia coli [12] = assay: Bactericidal activity against Escherichia coli NCIM-2256 after 72 hrs by two fold serial macrodilution technique; format: functional; settings: NCIM-2256, 72 h; how it was run: as §2
Aspergillus flavus [13] = assay: Fungicidal activity against Aspergillus flavus NCIM-539 after 48 to 72 hrs by two fold serial macrodilution technique; format: functional; how it was run: as §2
Candida albicans [14] = assay: Antimicrobial activity against Candida albicans NCIM-3471 after 20 hrs by two fold serial macrodilution technique; format: functional; settings: NCIM-3471, 20 h
HeLa = assay: Cytotoxicity against human HeLa cells by SRB method; format: cell-based; how it was run: as §3
Salmonella typhimurium [15] = assay: Bactericidal activity against […] after 72 hrs by two fold serial macrodilution technique; format: functional, Salmonella enterica subsp. enterica serovar Typhimurium; settings: Salmonella enterica; how it was run: as §2
Bacillus subtilis [16] = assay: Bactericidal activity against Bacillus subtilis NCIM-2063 after 72 hrs by two fold serial macrodilution technique; format: functional; settings: NCIM-2063, 72 h; how it was run: as §2

MIC (Aspergillus flavus [1]) [µg/mL] | MIC (Cryptococcus neoformans [2]) [µg/mL] | MIC (Bacillus subtilis [3]) [µg/mL] | MIC (Staphylococcus aureus [7]) [µg/mL] | MIC (Escherichia coli [8]) [µg/mL] | MIC (Salmonella typhimurium [9]) [µg/mL] | MIC (Aspergillus niger [10]) [µg/mL] | MIC (Candida albicans [14]) [µg/mL] | SMILES | MFC (Aspergillus niger [4]) [µg/mL] | MBC (Staphylococcus aureus [5]) [µg/mL] | MFC (Cryptococcus neoformans [6]) [µg/mL] | IC50 (MCF7) [µM] | MFC (Candida albicans [11]) [µg/mL] | MBC (Escherichia coli [12]) [µg/mL] | MFC (Aspergillus flavus [13]) [µg/mL] | IC50 (HeLa) [µM] | MBC (Salmonella typhimurium [15]) [µg/mL] | MBC (Bacillus subtilis [16]) [µg/mL]
80 (≈ 262 µM) | 70 (≈ 229 µM) | 60 (≈ 196 µM) | 25 (≈ 81.8 µM) | 65 (≈ 213 µM) | 55 (≈ 180 µM) | 90 (≈ 294 µM) | 60 (≈ 196 µM) | O=C1CSC(c2ccccc2)N1c1ccc(Cl)cc1O (configuration not stated) | 120 (≈ 392 µM) | 40 (≈ 131 µM) | 125 (≈ 409 µM) | 56.8 | 115 (≈ 376 µM) | 125 (≈ 409 µM) | 115 (≈ 376 µM) | 63.7 | 120 (≈ 392 µM) | 85 (≈ 278 µM)
75 (≈ 214 µM) | 90 (≈ 257 µM) | 100 (≈ 285 µM) | 85 (≈ 242 µM) | 90 (≈ 257 µM) | 80 (≈ 228 µM) | 100 (≈ 285 µM) | 95 (≈ 271 µM) | O=C1CSC(c2ccc([N+](=O)[O-])cc2)N1c1ccc(Cl)cc1O (configuration not stated) | 160 (≈ 456 µM) | 140 (≈ 399 µM) | 135 (≈ 385 µM) | 41 | 155 (≈ 442 µM) | 155 (≈ 442 µM) | 135 (≈ 385 µM) | 52.2 | 135 (≈ 385 µM) | 140 (≈ 399 µM)
85 (≈ 227 µM) | 100 (≈ 267 µM) | 80 (≈ 214 µM) | 90 (≈ 240 µM) | 70 (≈ 187 µM) | 75 (≈ 200 µM) | 70 (≈ 187 µM) | 90 (≈ 240 µM) | O=C1CSC(c2ccc(Cl)cc2Cl)N1c1ccc(Cl)cc1O (configuration not stated) | 145 (≈ 387 µM) | 160 (≈ 427 µM) | 150 (≈ 400 µM) | 48.4 | 160 (≈ 427 µM) | 150 (≈ 400 µM) | 140 (≈ 374 µM) | 49.5 | 155 (≈ 414 µM) | 160 (≈ 427 µM)
90 (≈ 265 µM) | 95 (≈ 279 µM) | 25 (≈ 73.5 µM) | 20 (≈ 58.8 µM) | 50 (≈ 147 µM) | 65 (≈ 191 µM) | 65 (≈ 191 µM) | 70 (≈ 206 µM) | O=C1CSC(c2ccc(Cl)cc2)N1c1ccc(Cl)cc1O (configuration not stated) | 165 (≈ 485 µM) | 45 (≈ 132 µM) | 160 (≈ 470 µM) | 56.2 | 160 (≈ 470 µM) | 165 (≈ 485 µM) | 155 (≈ 456 µM) | 64.4 | 155 (≈ 456 µM) | 45 (≈ 132 µM)
35 (≈ 103 µM) | 90 (≈ 265 µM) | 20 (≈ 58.8 µM) | 35 (≈ 103 µM) | 80 (≈ 235 µM) | 65 (≈ 191 µM) | 100 (≈ 294 µM) | 55 (≈ 162 µM) | O=C1CSC(c2ccccc2Cl)N1c1ccc(Cl)cc1O (configuration not stated) | 155 (≈ 456 µM) | 55 (≈ 162 µM) | 135 (≈ 397 µM) | 56.2 | 140 (≈ 411 µM) | 140 (≈ 411 µM) | 50 (≈ 147 µM) | 62.8 | 135 (≈ 397 µM) | 40 (≈ 118 µM)
15 (≈ 44.7 µM) | 65 (≈ 194 µM) | 30 (≈ 89.3 µM) | 30 (≈ 89.3 µM) | 35 (≈ 104 µM) | 25 (≈ 74.4 µM) | 80 (≈ 238 µM) | 15 (≈ 44.7 µM) | COc1ccc(C2SCC(=O)N2c2ccc(Cl)cc2O)cc1 (configuration not stated) | 150 (≈ 447 µM) | 40 (≈ 119 µM) | 155 (≈ 462 µM) | 48.6 | 20 (≈ 59.6 µM) | 45 (≈ 134 µM) | 20 (≈ 59.6 µM) | 51.6 | 110 (≈ 328 µM) | 40 (≈ 119 µM)
10 (≈ 27.3 µM) | 70 (≈ 191 µM) | 30 (≈ 82 µM) | 15 (≈ 41 µM) | 30 (≈ 82 µM) | 35 (≈ 95.7 µM) | 65 (≈ 178 µM) | 3 (≈ 8.2 µM) | COc1ccc(C2SCC(=O)N2c2ccc(Cl)cc2O)c(OC)c1 (configuration not stated) | 120 (≈ 328 µM) | 25 (≈ 68.3 µM) | 120 (≈ 328 µM) | 68.5 | 17.5 (≈ 47.8 µM) | 50 (≈ 137 µM) | 15 (≈ 41 µM) | 68.2 | 45 (≈ 123 µM) | 45 (≈ 123 µM)
90 (≈ 278 µM) | 90 (≈ 278 µM) | 55 (≈ 170 µM) | 25 (≈ 77.2 µM) | 70 (≈ 216 µM) | 60 (≈ 185 µM) | 50 (≈ 154 µM) | 65 (≈ 201 µM) | O=C1CSC(c2ccc(F)cc2)N1c1ccc(Cl)cc1O (configuration not stated) | 140 (≈ 432 µM) | 45 (≈ 139 µM) | 145 (≈ 448 µM) | 68.7 | 150 (≈ 463 µM) | 145 (≈ 448 µM) | 140 (≈ 432 µM) | 72.4 | 140 (≈ 432 µM) | 150 (≈ 463 µM)
90 (≈ 278 µM) | 85 (≈ 263 µM) | 100 (≈ 309 µM) | 80 (≈ 247 µM) | 70 (≈ 216 µM) | 90 (≈ 278 µM) | 100 (≈ 309 µM) | 95 (≈ 293 µM) | O=C1CSC(c2cccc(F)c2)N1c1ccc(Cl)cc1O (configuration not stated) | 165 (≈ 510 µM) | 160 (≈ 494 µM) | 140 (≈ 432 µM) | 65.8 | 165 (≈ 510 µM) | 145 (≈ 448 µM) | 140 (≈ 432 µM) | 67.3 | 155 (≈ 479 µM) | 155 (≈ 479 µM)
